For four molecules, IC50, Activity and inhibition results are on record in ChEMBL document CHEMBL2062477, “Dual-Specificity Phosphatase CDC25A/B Inhibitor Identified from a Focused Library with Nonelectrophilic Core Structure” (ACS Med Chem Lett, 2012).

Test [1] addresses T1, Dual specificity protein phosphatase 1 (Homo sapiens, UniProt P28562).
T1 sequence (P28562 whole entry): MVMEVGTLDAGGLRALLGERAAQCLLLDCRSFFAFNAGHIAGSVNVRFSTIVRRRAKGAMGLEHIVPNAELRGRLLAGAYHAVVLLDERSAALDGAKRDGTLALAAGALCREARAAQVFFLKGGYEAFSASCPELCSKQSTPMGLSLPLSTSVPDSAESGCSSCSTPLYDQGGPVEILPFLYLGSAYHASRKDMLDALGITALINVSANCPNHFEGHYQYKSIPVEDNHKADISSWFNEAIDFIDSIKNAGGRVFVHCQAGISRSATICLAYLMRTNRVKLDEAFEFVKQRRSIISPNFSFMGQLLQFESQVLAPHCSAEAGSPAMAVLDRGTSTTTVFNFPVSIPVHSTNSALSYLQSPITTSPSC
Nature of the test: Inhibition of MKP1.

The test system of test [2] is HL-60. Nature of the test: cells. Particulars: Homo sapiens, HL-60, 48 h.
A short description of test [3]: Cell cycle arrest in mouse tsFT210 cells assessed as accumulation at G2/M phase by propidium iodide staining-based flow cytometric analysis. Format: functional. The procedure, abridged:
(§1)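 tsFT210 cells synchronized at G2 by 17 h at 39 °C, then released for 4 h at 32 °C with compound (5–50 μM) or DMSO vehicle; 100 nM nocodazole reference. Cell-cycle phase distribution, including sub-G1, determined by flow cytometry.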

Test [4] has as its system tsFT210. Kind of test: Inhibition of CDC25 in mouse tsFT210 cells assessed as hyperphosphorylation of CDK1 protein by Western blot analysis. It counts as cell-based. The procedure, abridged:
(§2)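 G2-arrested tsFT210 cells (39 °C, 17 h) released at 32 °C for 4 h with compound or vehicle; CDK1 phosphorylation status and total CDK1 assessed by Western blotting.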

In test [5] the target is T2, M-phase inducer phosphatase 3 (Homo sapiens, UniProt P30307).
T2 sequence (P30307 whole entry): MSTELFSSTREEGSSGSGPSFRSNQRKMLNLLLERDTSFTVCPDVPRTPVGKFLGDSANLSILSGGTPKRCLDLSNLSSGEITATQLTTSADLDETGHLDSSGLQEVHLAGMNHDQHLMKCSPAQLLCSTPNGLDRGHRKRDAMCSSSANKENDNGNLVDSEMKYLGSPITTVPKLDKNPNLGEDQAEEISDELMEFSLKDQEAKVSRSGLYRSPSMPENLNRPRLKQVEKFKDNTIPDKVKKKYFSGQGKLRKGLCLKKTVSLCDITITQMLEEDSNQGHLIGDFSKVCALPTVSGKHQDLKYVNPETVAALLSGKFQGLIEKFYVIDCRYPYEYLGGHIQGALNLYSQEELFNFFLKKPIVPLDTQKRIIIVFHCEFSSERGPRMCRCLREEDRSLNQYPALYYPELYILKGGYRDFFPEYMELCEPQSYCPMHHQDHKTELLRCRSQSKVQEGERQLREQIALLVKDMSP
Nature of the test: Inhibition of CDC25C.

For test [6], the system named is tsFT210. Kind of test: Induction of ROS generation in mouse tsFT210 cells at 50 uM at 32 degC for 30 min measured by flow cytometric analysis pretreated with H2DCFDA at 39 degC.
The test system of test [7] is tsFT210. Kind of test: Induction of apoptosis in mouse tsFT210 cells assessed as increase in subG1 population at 50 uM after 17 hrs by propidium iodide staining-based flow cytometric analysis. It counts as functional, cell-based. Particulars: in the assay text read “after 4 hrs” for “after 17 hrs”. The procedure, abridged:
as §1

Test [8] addresses T3, Dual specificity protein phosphatase 6 (Homo sapiens, UniProt Q16828).
T3 sequence (Q16828 whole entry): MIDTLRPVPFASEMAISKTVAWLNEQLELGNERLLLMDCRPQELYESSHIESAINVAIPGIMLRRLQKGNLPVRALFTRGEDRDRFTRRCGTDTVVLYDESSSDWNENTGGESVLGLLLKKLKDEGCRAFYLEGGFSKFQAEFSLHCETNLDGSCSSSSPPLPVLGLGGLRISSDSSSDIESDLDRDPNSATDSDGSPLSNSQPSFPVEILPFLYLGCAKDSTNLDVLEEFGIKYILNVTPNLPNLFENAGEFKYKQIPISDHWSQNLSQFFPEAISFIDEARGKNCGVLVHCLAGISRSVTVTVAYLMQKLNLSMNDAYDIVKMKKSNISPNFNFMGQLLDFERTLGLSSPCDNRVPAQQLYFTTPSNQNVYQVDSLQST
Nature of the test: Inhibition of MKP3.

In test [9] the target is T4, M-phase inducer phosphatase 1 (Homo sapiens, UniProt P30304).
T4 sequence (P30304 whole entry): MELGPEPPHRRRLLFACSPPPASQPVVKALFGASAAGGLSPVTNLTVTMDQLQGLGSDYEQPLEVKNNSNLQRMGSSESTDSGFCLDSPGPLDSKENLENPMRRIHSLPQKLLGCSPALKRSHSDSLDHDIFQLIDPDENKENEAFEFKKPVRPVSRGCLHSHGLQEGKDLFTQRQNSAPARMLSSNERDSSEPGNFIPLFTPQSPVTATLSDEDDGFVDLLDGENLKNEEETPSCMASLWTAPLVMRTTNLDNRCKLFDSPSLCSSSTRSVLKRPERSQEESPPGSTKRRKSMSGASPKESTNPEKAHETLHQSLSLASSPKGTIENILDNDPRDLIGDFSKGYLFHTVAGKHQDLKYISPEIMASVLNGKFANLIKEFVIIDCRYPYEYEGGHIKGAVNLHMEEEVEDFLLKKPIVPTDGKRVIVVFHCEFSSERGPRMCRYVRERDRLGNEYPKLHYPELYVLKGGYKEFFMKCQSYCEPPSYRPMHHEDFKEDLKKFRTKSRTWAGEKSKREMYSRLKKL
Kind of test: Inhibition of CDC25A.

The target of test [10] is T5, Tyrosine-protein phosphatase non-receptor type 1 (Homo sapiens, UniProt P18031).
T5 sequence (P18031 whole entry): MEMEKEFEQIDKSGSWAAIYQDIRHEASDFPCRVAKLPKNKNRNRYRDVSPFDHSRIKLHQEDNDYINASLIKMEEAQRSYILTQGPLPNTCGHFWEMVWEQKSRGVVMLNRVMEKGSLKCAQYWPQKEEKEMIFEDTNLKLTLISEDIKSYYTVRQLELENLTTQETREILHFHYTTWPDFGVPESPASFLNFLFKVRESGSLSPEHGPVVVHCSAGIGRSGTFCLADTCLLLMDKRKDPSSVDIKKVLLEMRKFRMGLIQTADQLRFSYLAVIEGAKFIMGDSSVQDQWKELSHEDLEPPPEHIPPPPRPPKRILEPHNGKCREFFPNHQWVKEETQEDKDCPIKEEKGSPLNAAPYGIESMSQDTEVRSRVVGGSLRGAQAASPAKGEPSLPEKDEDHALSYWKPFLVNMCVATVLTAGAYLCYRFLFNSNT
Nature of the test: Inhibition of PTP1B.

The target of test [11] is Dual specificity protein phosphatase 3 (Homo sapiens, UniProt P51452). Kind of test: Inhibition of VHR.
Chain of Dual specificity protein phosphatase 3 (P51452 whole entry): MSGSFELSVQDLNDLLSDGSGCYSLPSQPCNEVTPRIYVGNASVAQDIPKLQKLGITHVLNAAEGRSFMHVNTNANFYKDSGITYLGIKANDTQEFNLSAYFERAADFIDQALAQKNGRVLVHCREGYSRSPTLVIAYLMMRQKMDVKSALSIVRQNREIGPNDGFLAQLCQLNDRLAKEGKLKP
Test [12] has as its target T4, M-phase inducer phosphatase 1. Nature of the test: Inhibition of CDC25A in presence of 2 mM DTT. Summed up:
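In vitro inhibition of purified CDC25A or CDC25B with DTT concentration in the assay buffer varied.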

Test [13] has as its target T6, M-phase inducer phosphatase 2 (Homo sapiens, UniProt P30305).
T6 sequence (P30305 whole entry): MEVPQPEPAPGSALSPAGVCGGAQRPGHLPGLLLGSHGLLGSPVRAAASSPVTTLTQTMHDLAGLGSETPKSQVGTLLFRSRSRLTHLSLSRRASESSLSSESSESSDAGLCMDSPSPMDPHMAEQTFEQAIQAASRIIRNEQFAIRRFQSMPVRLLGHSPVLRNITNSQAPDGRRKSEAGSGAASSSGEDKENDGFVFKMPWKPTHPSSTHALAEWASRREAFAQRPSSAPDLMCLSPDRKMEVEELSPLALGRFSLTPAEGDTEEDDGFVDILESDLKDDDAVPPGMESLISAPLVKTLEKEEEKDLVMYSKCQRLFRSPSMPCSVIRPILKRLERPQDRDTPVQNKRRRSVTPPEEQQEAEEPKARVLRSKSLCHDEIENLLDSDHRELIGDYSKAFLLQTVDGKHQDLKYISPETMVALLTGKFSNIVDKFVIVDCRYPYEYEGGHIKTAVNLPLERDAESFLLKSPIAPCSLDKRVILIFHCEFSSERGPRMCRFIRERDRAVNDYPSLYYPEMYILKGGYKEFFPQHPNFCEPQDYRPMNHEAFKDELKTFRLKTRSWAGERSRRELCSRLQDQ
Nature of the test: Inhibition of CDC25B.

For test [14], the system named is tsFT210. Kind of test: Inhibition of CDC25 in mouse tsFT210 cells assessed as hyperphosphorylation of CDK1 protein at 50 uM by Western blot analysis. Format: cell-based. The procedure, abridged:
as §2

Test [15] in a line: Cell cycle arrest in mouse tsFT210 cells assessed as accumulation at G2/M phase at 5 to 50 uM by propidium iodide staining-based flow cytometric analysis. It counts as functional. The procedure, abridged: as §1

Calls of active or inactive are those of the source. The rule behind the calls is not given here.

For `CCCCCCCCCCCCCCCC(NCc1ccccc1O)=C1C(=O)OC(CO)C1=O` (mixture of isomers), the IC50 in test [1] is over 100 µM; in test [2] it was 2.44 µM; in test [5], over 100 µM; in test [8], over 100 µM; in test [9] it was 13.5 µM; in test [10], over 100 µM. Moreover, the IC50 in test [11] came to 24.9 µM; in test [12], 13.5 µM. The Activity entry in test [3] is “Dose-dependent effect”. Moreover, in test [4], the inhibition result was “Dose-dependent effect”. The result in test [6] and in test [7] was inactive.
`CCCCCCCCCCCCCCCC(NCc1cccc(C)c1)=C1C(=O)OC(CO)C1=O` (mixture of isomers): the half-inhibitory concentration (IC50) in test [13], in test [1], in test [5], in test [8], in [9] and in test [10] was over 100 µM in each case. In [11], this molecule gave an IC50 of 1.63 µM. Moreover, the inhibition result in [14] is “inactive”. In addition, the result in test [6], in test [15] and in [7] was inactive.
On to `CCCCCCCCCCCCCCC/C(NCc1ccccc1)=C1/C(=O)OC(CO)C1=O` (stereo not drawn), for which the IC50 in test [13] is 8.42 µM; in test [1] it was over 100 µM; in [5], over 100 µM; in test [8] it was over 100 µM; in test [9], 16.6 µM; in test [10], over 100 µM. In addition, the half-maximal inhibitory concentration (IC50) came to 11.4 µM in [11] and 16.6 µM in [12]. For the same molecule, in test [3], the Activity entry was “Dose-dependent effect”. Moreover, in [4], the inhibition entry is “Dose-dependent effect”. Also, the result in test [6] and in test [7] was inactive.
Regarding `CCCCCCCCCCCCCCCC(NCc1ccc(C)cc1)=C1C(=O)OC(CO)C1=O` (mixture of isomers), the IC50 in test [13] was 3.33 µM; in test [1] it was over 100 µM; in test [2], 19.1 µM; in [5], 56.7 µM; in test [8], over 100 µM; in test [9], 7.35 µM. In addition, the 50% inhibitory concentration (IC50) was over 100 µM in test [10] and 2.68 µM in test [11].
